≈ marks a conversion by molar mass, not a printed value. Calls of active or inactive are those of the source. The calls are words filed in the database; no cut-off is given here.
Assays:
[1] = tested on: Human alphaherpesvirus 2; test: Tested in vitro for minimum inhibitory activity against Herpes simplex virus type -2 (HSV-2); Inactive; assay type: functional, organism-based
[2] = tested on: Mus musculus; test: (§1) Effect on the survival rate of mouse infected with herpes genitalis (HSV-2) administered intravaginally at 2% dosage twice in a day; assay type: functional
Procedure, shortened: (§2)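 HSV-2 mouse genital model, infected intravaginally. Drug prepared in water + 1% gum tragacanth and given intravaginally b.i.d. via saturated cotton tampons, starting 4 h postinfection. Tampons were re-dosed with 0.02 mL 6 h after insertion and replaced daily. Test ended at day 14, with survivors assigned survival time >14 days. Read-out: % survival and average survival time.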

[3] = tested on: Mus musculus; test: Effect on the survival rate of mouse infected with herpes genitalis (HSV-2) administered intravaginally at 5% dosage twice in a day; assay type: functional; procedure, shortened: as §2
[4] = tested on: Human alphaherpesvirus 2; test: Tested in vitro for minimum inhibitory activity against Herpes simplex virus type -2 (HSV-2); assay type: functional
[5] = tested on: Human alphaherpesvirus 2; test: as §1; assay type: functional; procedure, shortened: as §2

With CCc1n[nH]c(CC)c1CCCCCCOc1cc(Cl)c(OC)cc1Cl as the compound, how does the MIC [1] read?
The MIC was “inactive”.

For CCc1n[nH]c(CC)c1CCCCCCOc1ccccc1, which MIC [1] is on record?
Its MIC is “inactive”.

O=c1[nH]c(=O)n([C@H]2C[C@H](O)[C@@H](CO)O2)cc1I [IDOXURIDINE] was tested. Which Average survival [2] did it give?
Its Average survival is >11 days.

What about the Survival [2] of the same compound?
Its Survival is 40%.

What about the Average survival [3] of the same compound?
Its Average survival is >9 days.

What about the Survival [3] of the same compound?
The Survival was 10%.

CCc1nn(CCO)c(CC)c1CCCCCCOc1ccc(OC)cc1Cl was tested. Which MIC [4] did it give?
The MIC was 12 µg/mL (≈ 29.3 µM).

With CCc1nn(C)c(CC)c1CCCCCCOc1ccc(OC)cc1Cl as the compound, how does the MIC [4] read?
The MIC was 6 µg/mL (≈ 15.8 µM).

For O=C(O)CP(=O)(O)O [FOSFONET], which Survival [5] is on record?
The Survival was 90%.

And the Average survival [2]?
The Average survival was >13 days.

What about the Average survival [3] of the same compound?
Its Average survival is >13 days.

What about the Survival [3] of the same compound?
The Survival was 90%.

With CCc1nn(CC(=O)O)c(CC)c1CCCCCCOc1ccc(OC)cc1Cl as the compound, how does the MIC [1] read?
The MIC was “inactive”.

With CCc1n[nH]c(CC)c1CCCCCCOc1ccc(SC)cc1Cl as the compound, how does the MIC [1] read?
Its MIC is “inactive”.

How did the MIC [4] turn out when CCc1nn(C(=O)CCCN2CCOCC2)c(CC)c1CCCCCCOc1ccc(OC)cc1Cl was run?
The MIC was 3 µg/mL (≈ 5.77 µM).
